pIC50: −log10 of the molar value. Values belong to the molecule of their own block, whether it stands above or below them. The source made the active and inactive calls. The rule behind the calls is not given here.
What was measured:
[1] = target: T1, Anoctamin-1 (Homo sapiens) (UniProt Q5XXA6); experiment: Inhibition of human ANO1 channel expressed in HEK293 cells at 10 uM incubated for 10 mins by FLIPR assay relative to control; type: cell-based
T1 sequence (whole entry): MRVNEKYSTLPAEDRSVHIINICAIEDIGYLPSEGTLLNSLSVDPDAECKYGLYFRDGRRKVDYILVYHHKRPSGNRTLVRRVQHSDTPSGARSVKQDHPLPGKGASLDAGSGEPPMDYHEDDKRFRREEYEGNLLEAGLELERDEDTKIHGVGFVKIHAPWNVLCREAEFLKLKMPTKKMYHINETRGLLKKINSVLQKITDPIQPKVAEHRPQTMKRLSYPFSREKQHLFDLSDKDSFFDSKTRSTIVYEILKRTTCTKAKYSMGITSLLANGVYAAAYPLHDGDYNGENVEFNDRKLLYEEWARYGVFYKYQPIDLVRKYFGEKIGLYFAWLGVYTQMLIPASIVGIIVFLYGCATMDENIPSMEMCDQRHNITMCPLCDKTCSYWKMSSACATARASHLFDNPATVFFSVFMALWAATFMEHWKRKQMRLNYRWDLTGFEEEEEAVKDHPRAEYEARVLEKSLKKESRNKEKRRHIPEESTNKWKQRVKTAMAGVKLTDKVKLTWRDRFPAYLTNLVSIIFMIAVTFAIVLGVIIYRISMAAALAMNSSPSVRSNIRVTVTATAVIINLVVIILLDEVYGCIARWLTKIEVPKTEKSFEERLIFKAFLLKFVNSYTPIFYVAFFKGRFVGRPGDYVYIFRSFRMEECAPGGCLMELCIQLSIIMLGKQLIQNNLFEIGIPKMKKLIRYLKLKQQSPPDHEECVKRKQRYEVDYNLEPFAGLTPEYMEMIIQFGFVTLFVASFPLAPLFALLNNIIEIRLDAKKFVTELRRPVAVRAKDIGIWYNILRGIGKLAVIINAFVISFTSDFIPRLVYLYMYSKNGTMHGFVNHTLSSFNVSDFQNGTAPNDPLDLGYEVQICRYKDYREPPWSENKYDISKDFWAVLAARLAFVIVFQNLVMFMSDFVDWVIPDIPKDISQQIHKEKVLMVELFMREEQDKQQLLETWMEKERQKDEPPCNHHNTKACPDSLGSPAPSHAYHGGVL
Summary of the method: (§1)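 HEK293 cells expressing human ANO1, 50,000 cells/well, plated overnight. Loaded with FLIPR Red membrane-potential dye in HEPES-buffered saline (pH 7.4) for 40-60 min at room temperature. Compound added for 10 min at room temperature, final DMSO 0.5%.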

Anoctamin-1 [2] = target: T2, Anoctamin-1 (Homo sapiens, UniProt Q5XXA6); experiment: Inhibition of human ANO1 channel expressed in HEK293 cells incubated for 10 mins by FLIPR assay; type: cell-based; summary of the method: as §1
T2 sequence (Q5XXA6 whole entry): T1 sequence (whole entry)

Anoctamin-1 [3] = target: T3, Anoctamin-1 (Mus musculus, UniProt Q8BHY3); experiment: Inhibition of GFP-fused mouse ANO1 channel expressed in HEK293A cells assessed as inhibition of ATP-induced channel current amplitude at membrane potential of +80 mV by patch clamp electrophysiology assay; type: cell-based, HEK293-A
T3 sequence (Q8BHY3 whole entry): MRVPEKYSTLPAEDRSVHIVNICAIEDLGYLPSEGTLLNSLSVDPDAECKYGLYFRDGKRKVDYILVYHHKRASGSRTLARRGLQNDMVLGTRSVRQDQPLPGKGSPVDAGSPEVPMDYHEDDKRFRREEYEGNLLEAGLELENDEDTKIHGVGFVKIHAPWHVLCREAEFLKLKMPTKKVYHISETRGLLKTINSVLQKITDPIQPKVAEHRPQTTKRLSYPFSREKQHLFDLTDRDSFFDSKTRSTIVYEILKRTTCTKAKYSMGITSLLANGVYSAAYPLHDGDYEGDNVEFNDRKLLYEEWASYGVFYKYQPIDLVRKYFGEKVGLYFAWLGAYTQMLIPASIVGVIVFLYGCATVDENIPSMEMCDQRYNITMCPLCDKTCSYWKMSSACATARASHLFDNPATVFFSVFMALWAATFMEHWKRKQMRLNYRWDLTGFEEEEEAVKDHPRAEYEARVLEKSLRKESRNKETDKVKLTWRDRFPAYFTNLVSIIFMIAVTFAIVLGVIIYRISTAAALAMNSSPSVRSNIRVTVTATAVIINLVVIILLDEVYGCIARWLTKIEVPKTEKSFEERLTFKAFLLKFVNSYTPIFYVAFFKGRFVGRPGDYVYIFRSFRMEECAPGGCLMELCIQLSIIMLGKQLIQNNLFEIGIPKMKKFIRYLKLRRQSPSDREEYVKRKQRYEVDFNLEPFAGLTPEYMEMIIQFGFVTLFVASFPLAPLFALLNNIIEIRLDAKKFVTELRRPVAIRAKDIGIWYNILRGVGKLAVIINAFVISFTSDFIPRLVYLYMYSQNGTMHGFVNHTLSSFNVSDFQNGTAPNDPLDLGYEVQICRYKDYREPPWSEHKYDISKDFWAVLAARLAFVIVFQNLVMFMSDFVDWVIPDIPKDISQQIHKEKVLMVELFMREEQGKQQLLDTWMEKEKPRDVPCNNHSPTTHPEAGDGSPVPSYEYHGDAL
Summary of the method: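 Whole-cell recording at room temperature in HEK293A cells transfected with GFP-mANO1, GFP-mANO2 or GFP-mTTYH1. 1 s ramps from +80 to -80 mV, holding potential -10 mV. For ANO1/ANO2: pipette CsCl 146 mM with Ca-EGTA-NMDG, pH 7.3; bath NaCl-based, pH 7.3. For TTYH1: Tris-aspartate pipette (pH 7.2) and Tris-HCl bath (pH 7.4), with […] and BaCl2 added to block K+ channels, and hypotonic (220 mOsm/kg) bath. Washout recordings assessed reversibility.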

U-251 [4] = experiment: Antiproliferative activity against human U251 cells overexpressing ANO1 assessed as reduction in cell viability at 100 uM measured after 72 hrs by Celltiter-glo assay; type: functional
Summary of the method: (§2)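 5.0×10^3 cells/well seeded, overnight, then compounds added as 1:4 serial dilutions in DMSO; viability read after 72 h with CellTiter-Glo luminescence. GI50 from fitted dose-response curves; triplicate wells, SD from three independent experiments. DMEM for U251 and U138, MEM for U87MG, both with 10% FBS and pen/strep, 37 °C, 5% CO2.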

U-87 MG [5] = experiment: Antiproliferative activity against human U87MG cells overexpressing ANO1 assessed as reduction in cell viability at 100 uM measured after 72 hrs by Celltiter-glo assay; type: functional, U-87MG ATCC; summary of the method: as §2
[6] = Antiproliferative activity against mouse primary astrocytes assessed as reduction in cell viability at 100 uM measured after 72 hrs by Celltiter-Glo luminescent assay; type: cell-based, Astrocyte
Summary of the method: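 Primary astrocytes isolated from adult mouse brain by a previously reported method. 5.0×10^3 cells/well, compound as 1:4 serial DMSO dilutions, CellTiter-Glo viability at 72 h.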

U138-MG [7] = experiment: Antiproliferative activity against human U138 cells overexpressing ANO1 assessed as reduction in cell viability at 100 uM measured after 72 hrs by Celltiter-glo assay; type: functional; summary of the method: as §2
U-251 [8] = experiment: Inhibition of colony formation in human U251 cells at 10 uM incubated for 14 days by crystal violet dye based assay; type: functional; settings: U-251, 336 h, time 14 day
Summary of the method: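 Colonies stained 24 h with crystal violet in methanol/formaldehyde/PBS, washed, extracted with 10% acetic acid and read at A570 nm. Compared against DMSO control.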

U-251 [9] = experiment: Inhibition of anchorage-independent colony formation in human U251 cells at 10 uM incubated for 14 days by crystal violet staining based soft agar colony formation assay; type: functional, cell-based; settings: time 14.0 day
Summary of the method: (§3)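 Soft agar assay: 2.0×10^3 U251 cells in complete medium with 0.3% agar over a 0.6% bottom agar layer. Treated with compounds at 1-100 μM for 14 days, 37 °C, 5% CO2. Colonies stained with crystal violet for 24 h, whole wells photographed and colonies counted against DMSO control; n = 3.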

U-251 [10] = experiment: Inhibition of cell invasion in human U251 cells at 10 uM incubated for 48 hrs by Boyden chamber method; type: functional
Summary of the method: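 Boyden chamber invasion: U251 cells serum-starved 24 h, then 2.5×10^5 cells seeded in 8-μm ECMatrix-coated transwells. Treated with compound at 1 or 10 μM for 48 h at 37 °C. Invasion ratio from relative fluorescence.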

U-251 [11] = experiment: Inhibition of anchorage-independent colony formation in human U251 cells at 30 uM incubated for 14 days by crystal violet staining based soft agar colony formation assay; type: functional, cell-based; settings: time 14.0 day; summary of the method: as §3
U-251 [12] = experiment: Inhibition of anchorage-independent colony formation in human U251 cells at 100 uM incubated for 14 days by crystal violet staining based soft agar colony formation assay; type: functional; settings: U-251, 336 h, time 14 day; summary of the method: as §3
U-251 [13] = experiment: Inhibition of cell migration in human U251 cells at 10 uM incubated for 18 hrs by wound healing assay; type: functional
Summary of the method: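 U251 monolayer, 2.0×10^5 cells/well, plated overnight, then scratched and washed with PBS. Wound area imaged before and after incubation; migration ratio taken from migrated area. One-way ANOVA.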

U-251 [14] = experiment: Antiproliferative activity against human U251 cells overexpressing ANO1 assessed as reduction in cell viability measured after 72 hrs by Celltiter-glo assay; type: functional; summary of the method: as §2
U138-MG [15] = experiment: Antiproliferative activity against human U138 cells overexpressing ANO1 assessed as reduction in cell viability measured after 72 hrs by Celltiter-glo assay; type: functional; summary of the method: as §2
U-87 MG [16] = experiment: Antiproliferative activity against human U87MG cells overexpressing ANO1 assessed as reduction in cell viability measured after 72 hrs by Celltiter-glo assay; type: functional, U-87MG ATCC; summary of the method: as §2

- inhibition [1]: 67.9%
- pIC50 (Anoctamin-1 [2]): 5.32
- pIC50 (Anoctamin-1 [3]): 5.39
Structure (SMILES): CC(C)(C)C(=O)Nc1sc2c(c1C(N)=O)CCCCC2
- inhibition at 100 µM (U-251 [4]): < 50%
- inhibition at 100 µM (U-87 MG [5]): < 50%
- inhibition at 72 h, 100 µM [6]: < 50%
- inhibition at 100 µM (U138-MG [7]): < 50%

- pIC50 (Anoctamin-1 [3]): 5.82
- GI50 (U-251 [14]): 41.9 µM
Structure (SMILES): CC(C)(C)C1CCc2c(sc(NC(=O)c3ccco3)c2C(=O)O)C1 (stereo not given)
- inhibition at 10 µM (U-251 [8]): 72.7%
- inhibition (U-251 [9]): inactive
- inhibition at 10 µM (U-251 [10]): 28.3%
- inhibition (U-251 [11]): inactive
- inhibition at 100 µM (U-251 [12]): 72.7%
- inhibition at 10 µM (U-251 [13]): 34.8%
- inhibition at 100 µM (U-87 MG [5]): < 50%
- inhibition at 72 h, 100 µM [6]: < 50%
- GI50 (U138-MG [15]): 89.4 µM

- inhibition [1]: < 10%
Structure (SMILES): NC(=O)c1c(NC(=O)c2ccccc2)sc2c1CCC2

- inhibition [1]: < 10%
Structure (SMILES): NC(=O)c1ccsc1NC(=O)c1ccccc1

- inhibition [1]: < 10%
Structure (SMILES): CC(C)(C)C(=O)Nc1sccc1C(N)=O

- inhibition [1]: 80.1%
- pIC50 (Anoctamin-1 [2]): 5.53
- pIC50 (Anoctamin-1 [3]): 5.60
- GI50 (U-251 [14]): 83.2 µM
Structure (SMILES): CC(C)(C)C1CCc2c(sc(N)c2C(N)=O)C1 (stereo not given)
- inhibition at 100 µM (U-87 MG [5]): < 50%
- inhibition at 72 h, 100 µM [6]: < 50%
- inhibition at 100 µM (U138-MG [7]): < 50%

- inhibition [1]: 70.3%
- pIC50 (Anoctamin-1 [2]): 5.51
- pIC50 (Anoctamin-1 [3]): 5.25
- GI50 (U-87 MG [16]): 82.4 µM
- GI50 (U-251 [14]): 70.2 µM
Structure (SMILES): CC(C)(C)C1CCc2c(sc(NC(=S)NC(=O)c3ccccc3)c2C(N)=O)C1 (stereo not given)
- inhibition at 72 h, 100 µM [6]: < 50%
- inhibition at 100 µM (U138-MG [7]): < 50%

- inhibition [1]: < 10%
Structure (SMILES): NC(=O)c1c(N)sc2c1CCCCC2

- inhibition [1]: 12.3%
Structure (SMILES): NC(=O)c1c(NC(=S)NC(=O)c2ccc3c(c2)OCCO3)sc2c1CCC2

- inhibition [1]: < 10%
Structure (SMILES): COc1cc(C(=O)NC(=S)Nc2sc3c(c2C(N)=O)CCC3)cc(OC)c1OC

- inhibition [1]: 15.4%
Structure (SMILES): NC(=O)c1c(N)sc2c1CCC2

- inhibition [1]: 21.8%
Structure (SMILES): NC(=O)c1c(NC(=S)NC(=O)c2ccco2)sc2c1CCCCC2

- inhibition [1]: 51.5%
Structure (SMILES): NC(=O)c1c(NC(=O)c2ccco2)sc2c1CCC2

- inhibition [1]: < 10%
Structure (SMILES): CC(C)(C)C1CCc2c(sc(NC(=O)c3ccco3)c2C(N)=O)C1 (stereo not given)

- inhibition [1]: 13.8%
Structure (SMILES): CC(C)(C)C1CCc2c(sc(NC(=S)NC(=O)c3ccco3)c2C(N)=O)C1 (stereo not given)

- inhibition [1]: 12.1%
Structure (SMILES): NC(=O)c1c(NC(=O)c2ccccc2)sc2c1CCCCC2

- inhibition [1]: < 10%
Structure (SMILES): NC(=O)c1c(NC(=S)NC(=O)c2cccc(Cl)c2)sc2c1CCC2
